Measured values as given in ChEMBL document CHEMBL1138632, “Identification and structure-activity relationship studies of 3-methylene-2-norbornanone as potent anti-proliferative agents presumably working through p53 mediated apoptosis” (2004).

Legend:
CAKI-1 [1] = experiment: Fold selectivity expressed as ratio of LC50 for Caki cells with non-mutant p53 to LC50 for Ramos RA1 cells with a mutation at Asp 254; format: functional, Homo sapiens
Outline: (§1)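 Selectivity is the fold ratio of the Caki-1 (wild-type p53) LC50 to the mutant-p53 line LC50 (C33A or Ramos RA1). LC50s come from the 72 h anti-proliferation assay in RPMI/10% FBS, 0.001–100 range. Values are means of three experiments.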

[2] = Lethal concentration required to kill 50% Ramos RA1 cells of the human lymphocyte with a mutation at Asp 254; format: functional; conditions: read-out: LC50 (the source's name)
Outline: (§2)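 Cells (Caki-1 renal carcinoma with wild-type p53 as negative control; C33A cervical and Ramos RA1 lymphocyte lines with mutant p53) plated sub-confluent at 1 × 10⁵ cells/mL in RPMI with 10% FBS. Compounds added at 0.001–100 for 72 h, with a positive control and a vehicle negative control. LC50 is the concentration killing 50% of cells.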

CAKI-1 [3] = experiment: Lethal concentration required to kill 50% Caki-1 cells of the human renal carcinoma with non-mutant wt p53; format: functional; conditions: read-out: LC50 (the source's name); outline: as §2
CAKI-1 [4] = experiment: Fold selectivity expressed as ratio of LC50 for Caki cells with non-mutant p53 to LC50 for C33A cells with a mutation at Cys 273; format: functional, Homo sapiens; outline: as §1

SMILES | Fold selectivity (CAKI-1 [1]) | CC50 [2] | CC50 (CAKI-1 [3]) | Fold selectivity (CAKI-1 [4])
C=C1C2=NS(=O)(=O)CC23CCC1C3(C)C (stereo not drawn) | 7.57 | 2.1 µM | 15.9 µM | 6.36
C=C1C(=O)C2CCC1(C)C2(C)C (stereo not drawn) | 1 | 609 µM | 609 µM | 1
C=C1Cc2cc(OC)ccc2C1=O | 9.53 | 3.2 µM | 30.5 µM | 1.45
C=C1C(=O)C2(C(=O)Nc3ccc(OC)cc3)CCC1C2(C)C (stereo not drawn) | 7.55 | 14.3 µM | 108 µM | 7.11
C=C1C(=O)C2(C(=O)O)CCC1C2(C)C (stereo not drawn) | 1.46 | 353 µM | 515 µM | 1.15
C=C1C(=O)C2(CS(=O)(=O)NCc3ccc(OC)cc3)CCC1C2(C)C (stereo not drawn) | 2.72 | 69.9 µM | 190 µM | 1.93
O=C1C2CCN(CC2)C1(CO)CO | 9.42 | 17.2 µM | 162 µM | 6.4
COc1ccc(/C=C/c2nc(NCCCN(C)C)c3ccccc3n2)cc1 | 0.65 | 14.3 µM | 9.3 µM | 0.69
C=C1CCc2cc(OC)c(OC)cc2C1=O | 3.24 | 4.9 µM | 15.9 µM | 0.7
C=C1C(=O)C2(C(=O)NCc3ccc(OC)cc3)CCC1C2(C)C (stereo not drawn) | 7.55 | 15.9 µM | 120 µM | 7.31
C=C1C(=O)C2(CS(=O)(=O)NCC(C)C)CCC1C2(C)C (stereo not drawn) | 2.13 | 157 µM | 334 µM | 1.95
C=C1C(=O)C2(CS(=O)(=O)Nc3ccc(OC)cc3)CCC1C2(C)C (stereo not drawn) | 8.98 | 12.7 µM | 114 µM | 8.51
C=C1CC2CCC1C2 (stereo not drawn) |  | > 924 µM | > 924 µM | 
C=C1CCc2ccccc2C1=O | 2.37 | 12.9 µM | 30.6 µM | 1.1
C=C1CCc2cc(OC)ccc2C1=O | 9 | 1.8 µM | 16.2 µM | 0.65
C=C1C(=O)[C@@]2(C)CC[C@H]1C2(C)C | 1 | 609 µM | 609 µM | 3.29
O=C1CC2CCC1C2 (stereo not drawn) |  | > 618 µM | > 618 µM | 
C=C1C(=O)C2CC1C1CCCC21 (stereo not drawn) | 7.74 | 35 µM | 271 µM | 10.15
C=C1C(=O)C2(C(=O)OC)CCC1C2(C)C (stereo not drawn) | 1.36 | 26.4 µM | 36 µM | 1.54
C=C1C2CCC(C2)C1O (stereo not drawn) | 1 | 805 µM | 805 µM | 3.9
C=C1C(=O)C2CCC1C2 (stereo not drawn) | 13.16 | 8.28 µM | 109 µM | 29.7
C=C1C(=O)C2(C(=O)NCC(C)C)CCC1C2(C)C (stereo not drawn) | 7.95 | 21.5 µM | 171 µM | 8.07
CC(C)=C1CC[C@H](C)CC1=O | 1.29 | 509 µM | 657 µM | 1.83
C=C1/C(=N/O)C2CCC1C2 (stereo not drawn) |  |  | > 728 µM | 
C=C1CCOC1=O [TULIPALINE A] | 1.41 | 39.3 µM | 55.4 µM | 1.13
